ChEMBL document CHEMBL1142492 (J Med Chem, 2008)

Columns and labels:
Rattus norvegicus [1] = species on record: Rattus norvegicus; details: 3 uM
[2] = target: Tyrosine-protein kinase HCK (Homo sapiens) (UniProt P08631); test: Inhibition of HCK at 3 uM
[3] = target: Serine/threonine-protein kinase PAK 5 (Homo sapiens) (UniProt Q9P286); test: Inhibition of PAK7/PAK5 at 3 uM
[4] = target: B1 bradykinin receptor (Homo sapiens) (UniProt P46663); test: Inhibition of human bradykinin B1 receptor at 3 uM
Method in brief: (§1)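 Counter-screen binding/enzyme panel at single 3 μM, n=2; results as percent inhibition. Species per target as listed (rat NMDA, GABAA sites; human receptors, transporters; rabbit ACE).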

[5] = target: Serine/threonine-protein kinase BRSK2 (Homo sapiens) (UniProt Q8IWQ3); test: Inhibition of BRSK2 at 3 uM
[6] = target: Epidermal growth factor receptor (Homo sapiens) (UniProt P04626+P00533+Q15303+P21860); test: Inhibition of EGFR L747-T751del,Sins mutant at 3 uM; assay type: protein assay
[7] = system: Mast/stem cell growth factor receptor Kit (Homo sapiens), P10721 [V559D,V654A]; test: Inhibition of KIT V559D,V654A mutant at 3 uM
[8] = target: Proto-oncogene tyrosine-protein kinase ROS (Homo sapiens) (UniProt P08922); test: Inhibition of ROS1 at 3 uM
[9] = target: Serine/threonine-protein kinase 33 (Homo sapiens) (UniProt Q9BYT3); test: Inhibition of STK33 at 3 uM
[10] = target: Type-2 angiotensin II receptor (Homo sapiens) (UniProt P50052); test: Inhibition of human AT2 receptor at 3 uM
Method in brief: as §1

[11] = target: Serine/threonine-protein kinase PLK3 (Homo sapiens) (UniProt Q9H4B4); test: Inhibition of PLK3 at 3 uM
[12] = target: Activin receptor type-2A (Homo sapiens) (UniProt P27037); test: Inhibition of ACVR2A at 3 uM
Rattus norvegicus [13] = species on record: Rattus norvegicus; details: 3 uM; remark: listed apart in the source
[14] = target: Epithelial discoidin domain-containing receptor 1 (Homo sapiens) (UniProt Q08345); test: Inhibition of DDR1 at 3 uM
[15] = target: Ephrin type-A receptor 5 (Homo sapiens) (UniProt P54756); test: Inhibition of EPHA5 at 3 uM
Method in brief: (§2)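 Single-concentration kinase panel scoring: each value is the percentage of enzyme activity remaining relative to a DMSO-only control. An activity statistically indistinct from DMSO control was scored "no hit".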

[16] = target: Bone morphogenetic protein receptor type-2 (Homo sapiens) (UniProt Q13873); test: Inhibition of BMPR2 at 3 uM
[17] = target: Serine/threonine-protein kinase TNNI3K (Homo sapiens) (UniProt Q59H18); test: Inhibition of TNNI3K at 3 uM
[18] = target: Protein kinase C theta type (Homo sapiens) (UniProt Q04759); test: Inhibition of PRKCQ at 3 uM
[19] = target: Muscarinic acetylcholine receptor M1 (Homo sapiens) (UniProt P11229); test: Inhibition of human muscarinic M1 receptor at 3 uM
Method in brief: as §1

[20] = target: Dual specificity protein kinase TTK (Homo sapiens) (UniProt P33981); test: Inhibition of TTK at 3 uM
in vivo = details: Sprague-Dawley, rat, plasma, iv, 1 mg/kg
[21] = target: Gamma-aminobutyric acid receptor subunit alpha-1 (Rattus norvegicus) (UniProt P62813); test: Displacement of muscimol from rat GABAA1 receptor at 3 uM
Method in brief: as §1

Rattus norvegicus [22] = species on record: Rattus norvegicus; details: 3 uM; remark: listed apart in the source
[23] = target: Serine/threonine-protein kinase D3 (Homo sapiens) (UniProt O94806); test: Inhibition of PRKD3 at 3 uM
[24] = target: Serine/threonine-protein kinase RIO2 (Homo sapiens) (UniProt Q9BVS4); test: Inhibition of RIOK2 at 3 uM
[25] = target: Cyclin-dependent kinase 16 (Homo sapiens) (UniProt Q00536); test: Inhibition of PCTK1 at 3 uM
[26] = target: D(4) dopamine receptor (Homo sapiens) (UniProt P21917); test: Inhibition of human dopamine D4 receptor at 3 uM
Method in brief: as §1

[27] = system: Tyrosine-protein kinase ABL1 (Homo sapiens), P00519 [F317L]; test: Inhibition of ABL1 F317L mutant at 3 uM
[28] = target: Mitogen-activated protein kinase 13 (Homo sapiens) (UniProt O15264); test: Inhibition of p38-delta at 3 uM
[29] = target: Aurora kinase A (Homo sapiens) (UniProt O14965); test: Inhibition of AURKA at 3 uM
[30] = target: Interferon-induced, double-stranded RNA-activated protein kinase (Homo sapiens) (UniProt P19525); test: Inhibition of PRKR at 3 uM
[31] = target: Myosin light chain kinase, smooth muscle (Homo sapiens) (UniProt Q15746); test: Inhibition of MLCK at 3 uM
[32] = target: Cytoplasmic tyrosine-protein kinase BMX (Homo sapiens) (UniProt P51813); test: Inhibition of BMX at 3 uM
[33] = target: Angiotensin-converting enzyme (Oryctolagus cuniculus) (UniProt P12822); test: Inhibition of rabbit ACE at 3 uM
Method in brief: as §1

[34] = target: Serine/threonine-protein kinase SIK1 (Homo sapiens) (UniProt P57059); test: Inhibition of SNF1LK at 3 uM
[35] = target: Discoidin domain-containing receptor 2 (Homo sapiens) (UniProt Q16832); test: Inhibition of DDR2 at 3 uM
[36] = target: Prostaglandin E2 receptor EP4 subtype (Homo sapiens) (UniProt P35408); test: Inhibition of human prostanoid EP4 receptor at 3 uM
Method in brief: as §1

[37] = target: Kappa-type opioid receptor (Homo sapiens) (UniProt P41145); test: Inhibition of human kappa opioid receptor at 3 uM
[38] = target: Cyclin-dependent kinase-like 2 (Homo sapiens) (UniProt Q92772); test: Inhibition of CDKL2 at 3 uM
[39] = system: Tyrosine-protein kinase ABL1 (Homo sapiens), P00519 [Q252H]; test: Inhibition of ABL1 Q252H mutant at 3 uM
[40] = system: Epidermal growth factor receptor (Homo sapiens), P00533 [L858R]; test: Inhibition of EGFR L858R mutant at 3 uM; assay type: protein assay
Method in brief: as §2

[41] = target: Ankyrin repeat and protein kinase domain-containing protein 1 (Homo sapiens) (UniProt Q8NFD2); test: Inhibition of ANKK1 at 3 uM
[42] = target: cGMP-dependent protein kinase 2 (Homo sapiens) (UniProt Q13237); test: Inhibition of PRKG2 at 3 uM
[43] = target: Calcium/calmodulin-dependent protein kinase type 1D (Homo sapiens) (UniProt Q8IU85); test: Inhibition of CAMK1D at 3 uM
[44] = target: NUAK family SNF1-like kinase 1 (Homo sapiens) (UniProt O60285); test: Inhibition of ARK5 at 3 uM
NUAK family SNF1-like kinase 1 (Homo sapiens), sequence (O60285 whole entry): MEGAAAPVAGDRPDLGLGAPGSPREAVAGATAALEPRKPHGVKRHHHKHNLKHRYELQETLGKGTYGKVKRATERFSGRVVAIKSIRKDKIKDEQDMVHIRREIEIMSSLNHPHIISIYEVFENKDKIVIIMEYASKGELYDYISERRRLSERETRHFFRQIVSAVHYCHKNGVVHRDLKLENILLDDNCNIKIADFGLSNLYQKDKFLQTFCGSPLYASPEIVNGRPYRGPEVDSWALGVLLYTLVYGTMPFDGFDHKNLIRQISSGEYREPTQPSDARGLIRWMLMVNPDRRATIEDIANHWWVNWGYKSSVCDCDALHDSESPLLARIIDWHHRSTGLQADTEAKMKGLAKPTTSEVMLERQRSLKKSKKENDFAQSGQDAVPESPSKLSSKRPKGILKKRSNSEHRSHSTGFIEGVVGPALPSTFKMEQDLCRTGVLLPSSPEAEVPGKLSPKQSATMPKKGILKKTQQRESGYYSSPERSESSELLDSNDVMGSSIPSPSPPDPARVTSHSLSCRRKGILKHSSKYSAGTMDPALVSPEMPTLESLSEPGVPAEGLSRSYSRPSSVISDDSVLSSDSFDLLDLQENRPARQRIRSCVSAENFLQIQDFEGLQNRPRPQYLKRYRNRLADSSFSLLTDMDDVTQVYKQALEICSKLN

Serine/threonine-protein kinase PLK3 (Homo sapiens), sequence (Q9H4B4 whole entry, looked up): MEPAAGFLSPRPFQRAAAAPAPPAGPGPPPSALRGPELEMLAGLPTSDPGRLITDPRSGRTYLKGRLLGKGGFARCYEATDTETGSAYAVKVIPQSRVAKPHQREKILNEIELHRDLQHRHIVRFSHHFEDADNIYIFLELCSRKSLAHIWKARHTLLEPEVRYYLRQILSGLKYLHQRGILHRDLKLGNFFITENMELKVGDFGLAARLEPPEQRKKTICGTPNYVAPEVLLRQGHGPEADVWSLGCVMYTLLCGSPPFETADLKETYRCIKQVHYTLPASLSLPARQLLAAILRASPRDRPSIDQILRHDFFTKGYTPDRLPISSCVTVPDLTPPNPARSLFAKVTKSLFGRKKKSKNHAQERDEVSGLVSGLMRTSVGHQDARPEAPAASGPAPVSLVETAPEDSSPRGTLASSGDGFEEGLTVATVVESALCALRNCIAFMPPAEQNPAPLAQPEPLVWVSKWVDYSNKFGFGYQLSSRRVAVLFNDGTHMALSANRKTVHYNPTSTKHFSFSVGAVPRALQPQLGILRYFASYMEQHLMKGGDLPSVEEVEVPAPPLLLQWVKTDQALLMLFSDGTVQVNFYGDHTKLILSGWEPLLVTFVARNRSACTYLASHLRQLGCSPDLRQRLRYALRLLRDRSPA
Kappa-type opioid receptor (Homo sapiens), sequence (P41145 whole entry, looked up): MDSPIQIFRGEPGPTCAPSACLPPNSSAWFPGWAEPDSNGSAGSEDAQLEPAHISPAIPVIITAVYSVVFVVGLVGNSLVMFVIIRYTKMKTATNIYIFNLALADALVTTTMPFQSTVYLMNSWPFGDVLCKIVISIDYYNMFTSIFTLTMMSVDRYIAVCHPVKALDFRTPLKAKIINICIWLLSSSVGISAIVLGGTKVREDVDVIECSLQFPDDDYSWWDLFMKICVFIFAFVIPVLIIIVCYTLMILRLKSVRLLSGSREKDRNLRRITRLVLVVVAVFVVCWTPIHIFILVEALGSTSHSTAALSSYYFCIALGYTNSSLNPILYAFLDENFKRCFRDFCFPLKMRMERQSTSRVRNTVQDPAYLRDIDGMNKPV
Mitogen-activated protein kinase 13 (Homo sapiens), sequence (O15264 whole entry): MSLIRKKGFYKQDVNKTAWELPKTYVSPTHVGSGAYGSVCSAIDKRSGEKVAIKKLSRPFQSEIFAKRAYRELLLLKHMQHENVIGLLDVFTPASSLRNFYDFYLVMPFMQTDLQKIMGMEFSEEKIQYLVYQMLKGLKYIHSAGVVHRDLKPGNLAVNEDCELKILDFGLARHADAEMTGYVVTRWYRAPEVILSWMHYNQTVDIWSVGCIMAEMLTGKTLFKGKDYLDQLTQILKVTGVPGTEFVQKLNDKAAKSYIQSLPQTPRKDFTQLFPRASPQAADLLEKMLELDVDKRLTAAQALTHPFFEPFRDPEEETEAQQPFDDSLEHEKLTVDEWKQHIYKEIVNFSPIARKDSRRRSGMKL
Type-2 angiotensin II receptor (Homo sapiens), sequence (P50052 whole entry): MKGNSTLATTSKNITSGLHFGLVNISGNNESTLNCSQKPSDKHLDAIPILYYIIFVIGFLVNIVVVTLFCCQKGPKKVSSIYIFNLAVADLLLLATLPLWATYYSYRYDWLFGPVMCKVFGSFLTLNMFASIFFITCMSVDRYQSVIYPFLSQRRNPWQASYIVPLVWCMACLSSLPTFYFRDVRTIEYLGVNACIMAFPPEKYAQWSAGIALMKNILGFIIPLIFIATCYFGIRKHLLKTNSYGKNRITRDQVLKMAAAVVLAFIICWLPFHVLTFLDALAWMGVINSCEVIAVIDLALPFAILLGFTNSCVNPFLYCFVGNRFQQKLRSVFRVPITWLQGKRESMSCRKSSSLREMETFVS
Ankyrin repeat and protein kinase domain-containing protein 1 (Homo sapiens), sequence (Q8NFD2 whole entry, the tested form may be a part): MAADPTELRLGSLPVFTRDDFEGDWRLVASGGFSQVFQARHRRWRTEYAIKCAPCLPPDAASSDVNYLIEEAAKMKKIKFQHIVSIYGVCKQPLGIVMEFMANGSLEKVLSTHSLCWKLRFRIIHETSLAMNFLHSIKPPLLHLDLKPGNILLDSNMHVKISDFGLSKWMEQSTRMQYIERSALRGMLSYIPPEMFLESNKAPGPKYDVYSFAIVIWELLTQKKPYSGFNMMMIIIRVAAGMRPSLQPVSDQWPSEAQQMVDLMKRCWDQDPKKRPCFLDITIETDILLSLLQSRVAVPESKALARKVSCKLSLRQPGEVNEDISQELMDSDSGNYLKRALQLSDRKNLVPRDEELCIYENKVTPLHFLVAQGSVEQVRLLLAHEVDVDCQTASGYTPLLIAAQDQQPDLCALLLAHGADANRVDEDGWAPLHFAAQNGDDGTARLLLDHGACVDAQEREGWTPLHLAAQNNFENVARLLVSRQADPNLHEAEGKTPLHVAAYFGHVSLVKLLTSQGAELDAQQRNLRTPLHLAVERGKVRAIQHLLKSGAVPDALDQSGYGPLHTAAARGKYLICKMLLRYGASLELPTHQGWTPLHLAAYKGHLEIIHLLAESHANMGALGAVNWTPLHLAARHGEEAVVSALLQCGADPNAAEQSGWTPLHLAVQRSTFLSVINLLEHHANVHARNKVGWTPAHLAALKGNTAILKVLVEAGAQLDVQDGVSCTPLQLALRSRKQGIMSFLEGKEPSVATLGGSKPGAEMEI
Serine/threonine-protein kinase PAK 5 (Homo sapiens), sequence (Q9P286 whole entry, looked up): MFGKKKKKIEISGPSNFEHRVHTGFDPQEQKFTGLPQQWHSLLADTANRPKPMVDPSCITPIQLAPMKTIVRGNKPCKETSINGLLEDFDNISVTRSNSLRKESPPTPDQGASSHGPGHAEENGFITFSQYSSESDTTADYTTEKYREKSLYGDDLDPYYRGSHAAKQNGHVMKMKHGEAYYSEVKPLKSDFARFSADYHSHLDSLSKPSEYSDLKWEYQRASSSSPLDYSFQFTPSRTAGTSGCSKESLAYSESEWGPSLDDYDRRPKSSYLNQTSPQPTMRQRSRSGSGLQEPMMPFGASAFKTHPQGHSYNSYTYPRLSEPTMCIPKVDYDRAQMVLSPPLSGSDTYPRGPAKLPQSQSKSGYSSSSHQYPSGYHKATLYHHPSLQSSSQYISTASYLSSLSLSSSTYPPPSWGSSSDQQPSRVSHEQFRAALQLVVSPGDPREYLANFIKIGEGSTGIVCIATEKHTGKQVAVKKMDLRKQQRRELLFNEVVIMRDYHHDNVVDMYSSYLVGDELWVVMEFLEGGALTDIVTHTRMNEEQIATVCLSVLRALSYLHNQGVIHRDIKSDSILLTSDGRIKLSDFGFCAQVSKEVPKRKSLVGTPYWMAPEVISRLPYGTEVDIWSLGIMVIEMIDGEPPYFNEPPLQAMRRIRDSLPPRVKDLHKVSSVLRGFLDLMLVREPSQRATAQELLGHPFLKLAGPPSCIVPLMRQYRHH
Activin receptor type-2A (Homo sapiens), sequence (P27037 whole entry): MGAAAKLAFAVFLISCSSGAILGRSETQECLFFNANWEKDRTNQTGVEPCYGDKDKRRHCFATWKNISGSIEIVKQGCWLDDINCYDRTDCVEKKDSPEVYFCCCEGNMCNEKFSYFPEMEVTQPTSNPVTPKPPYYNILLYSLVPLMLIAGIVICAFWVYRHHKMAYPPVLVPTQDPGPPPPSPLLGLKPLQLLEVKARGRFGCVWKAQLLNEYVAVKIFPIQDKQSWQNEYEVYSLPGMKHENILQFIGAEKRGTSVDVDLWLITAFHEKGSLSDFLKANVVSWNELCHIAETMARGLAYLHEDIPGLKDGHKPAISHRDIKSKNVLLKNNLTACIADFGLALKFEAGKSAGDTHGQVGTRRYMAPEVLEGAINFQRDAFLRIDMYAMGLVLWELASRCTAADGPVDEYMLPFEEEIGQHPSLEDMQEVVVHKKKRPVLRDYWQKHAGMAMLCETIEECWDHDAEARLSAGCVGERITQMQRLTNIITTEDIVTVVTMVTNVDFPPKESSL
D(4) dopamine receptor (Homo sapiens), sequence (P21917 whole entry): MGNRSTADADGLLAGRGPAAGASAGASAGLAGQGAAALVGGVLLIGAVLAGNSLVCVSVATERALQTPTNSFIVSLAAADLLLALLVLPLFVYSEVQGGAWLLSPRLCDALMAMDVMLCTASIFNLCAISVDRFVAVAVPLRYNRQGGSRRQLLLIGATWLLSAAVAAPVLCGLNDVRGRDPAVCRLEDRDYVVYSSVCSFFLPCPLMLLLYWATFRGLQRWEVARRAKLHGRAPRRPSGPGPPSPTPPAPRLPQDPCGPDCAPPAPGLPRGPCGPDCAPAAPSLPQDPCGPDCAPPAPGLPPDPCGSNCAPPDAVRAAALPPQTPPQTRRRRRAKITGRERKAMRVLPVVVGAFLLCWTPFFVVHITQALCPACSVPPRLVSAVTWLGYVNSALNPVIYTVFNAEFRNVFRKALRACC

CN(C)CCOc1cc(-c2cn[nH]c2)ccc1NC(=O)C1COc2ccccc2O1 (stereo not given) [SR-3677]
inhibition (Rattus norvegicus [1]): -4% | inhibition [2]: < 10% | inhibition [3]: < 10% | inhibition [4]: -3% | inhibition [5]: < 10% | inhibition [6]: < 10% | inhibition [7]: < 10% | inhibition [8]: < 10% | inhibition [9]: < 10% | inhibition [10]: -1% | inhibition [11]: < 10% | inhibition [12]: < 10% | inhibition (Rattus norvegicus [13]): -4% | inhibition [14]: < 10% | inhibition [15]: < 10% | inhibition [16]: < 10% | inhibition [17]: < 10% | inhibition [18]: < 10% | inhibition [19]: 6% | inhibition [20]: < 10% | AUC (in vivo): 0.7 µM·h | inhibition [21]: 5% | inhibition (Rattus norvegicus [22]): -1% | inhibition [23]: < 10% | inhibition [24]: < 10% | inhibition [25]: < 10% | inhibition [26]: -2% | inhibition [27]: < 10% | inhibition [28]: < 10% | inhibition [29]: < 10% | inhibition [30]: < 10% | inhibition [31]: < 10% | inhibition [32]: < 10% | inhibition [33]: 1% | inhibition [34]: < 10% | inhibition [35]: < 10% | inhibition [36]: 5% | inhibition [37]: -7% | inhibition [38]: < 10% | inhibition [39]: < 10% | inhibition [40]: < 10% | inhibition [41]: < 10% | inhibition [42]: < 10% | inhibition [43]: < 10% | inhibition [44]: < 10%
